# Results as given in paper PMC9586919 (ACS infectious diseases, 2021).
# Entries after “also recorded” stand apart in the source; their conditions may differ. Read-outs that look alike come from different tables or passages of the source.
# How the values were obtained:
# T. vaginalis [1] = conditions: cited from earlier work
# [2] = system: Human Embryonic Kidney (HEK) cells; assay: Toxicity against Human Embryonic Kidney; assay type: cell-based; conditions: for S.I. (Selectivity Index): HEK versus T. vaginalis
# [3] = system: T. vaginalis trophozoites of the metronidazole-sensitive strain G3; assay: Resorufin-based drug sensitivity assay; assay type: cell-based, Trichomonas vaginalis; conditions: for EC50: Trichomonas vaginalis
# [4] = mouse models of Chagas' disease; cited from earlier work
# T. vaginalis [5] = assay: Fluorescence microscopy; assay type: cell-based, Trichomonas vaginalis; conditions: 2×EC50
# In short: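 Samples from the growth-curve cultures, taken at 8-h intervals, were centrifuged twice at 2600 × g for 10 min at 4 °C, with a PBS pH 7.4 wash in between. Cells were air-dried 30 min on poly-L-lysine slides, fixed 15 min in 4% paraformaldehyde/PBS, washed, and mounted in antifade medium with DAPI. Nuclear volumes were measured from Z-stacks. Cultures were passaged at 24 h to 1.32×10^5 cells/mL.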
# T. foetus strain D1 = assay: In vitro activity against T. foetus; assay type: cell-based, Tritrichomonas foetus
# [6] = system: T. foetus D1 trophozoites; assay: Murine model of vaginal trichomonad infection; assay type: in vivo, BALB/c mice
# In short: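 Freshly weaned (21–24 days) female BALB/c mice were infected intravaginally with 10^6 mid-log T. foetus D1 trophozoites in 5 µL growth medium. One day later they received five doses over three days (1 on day 1, 2 on each of days 2 and 3). Doses were either oral gavage of 25 mg/kg per dose as a suspension in 1% hypromellose, 50 µL, or intravaginal 50 µg in 5 µL; controls received solvent. Live trophozoites in 30 µL PBS vaginal washes were counted in a chamber on day 4.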
# [7] = system: T. vaginalis strain F1623; assay: In vitro activity against T. vaginalis F1623; assay type: cell-based, Trichomonas vaginalis; conditions: T. vaginalis strain F1623, same assay as T. foetus
# [8] = system: T. vaginalis trophozoites; assay: Growth curve assay; assay type: cell-based, Trichomonas vaginalis; conditions: 2×EC50, continuous exposure 56 h, passage after 24 h
# [9] = Homo sapiens, HEK293, read-out: EC50 HEK
# [10] = read-out: EC50 T. vaginalis, resorufin assay, 24 h + 2 h, 2% O2/98% N2, average of at least 3 independent determinations and SD
# [11] = read-out: EC50 HEK, HEK cells, average of at least 3 independent determinations and SD
molecule,measurement,setting,value
"2-F, 2’-deoxyadenosine",antitrichomonal activity,T. vaginalis [1],~100 nM
"2’-F,2’-deoxyadenosine",antitrichomonal efficacy,T. vaginalis [1],substantial antitrichomonal efficacy
Nc1ncnc2c1ncn2[C@@H]1O[C@H](CO)[C@@H](O)[C@@H]1F [2’-deoxy-2’-fluoroarabinoadenosine],antitrichomonal efficacy,T. vaginalis [1],substantial antitrichomonal efficacy
"Nc1nc(F)nc2nc[nH]c12 [Compound 2-F-adenine, 2-F-adenine]",antitrichomonal activity,T. vaginalis [1],~100 nM
"Nc1ncnc2c1c(-c1ccc(Cl)c(Cl)c1)cn2[C@@H]1O[C@H](CO)[C@@H](O)[C@H]1O [FH3147, 7-deaza,7-(3,4-dichlorophenyl)adenosine]",S.I. (Selectivity Index),[2],">10,000"
same,EC50,[2]; [9],> 200 µM
same,in vitro anti-T. vaginalis activity (EC50) described in words,[3],double-digit nanomolar
same,EC50,[3]; [10],29 ± 3 nM
Nc1ncnc2c1c(-c1ccccc1F)cn2[C@@H]1O[C@H](CO)[C@@H](O)[C@H]1O [FH7435],EC50,[2]; [11],> 200 µM
Nc1ncnc2c1c(-c1cccc(Cl)c1)cn2[C@@H]1O[C@H](CO)[C@@H](O)[C@H]1O [FH8459],EC50,[2]; [11],> 200 µM
Nc1ncnc2c1c(-c1cc(Cl)cc(Cl)c1)cn2[C@@H]1O[C@H](CO)[C@@H](O)[C@H]1O [FH8460],EC50,[2]; [11],> 200 µM
Nc1ncnc2c1c(-c1ccccc1)cn2[C@@H]1O[C@H](CO)C[C@H]1O [FH8480],in vitro anti-T. vaginalis activity (EC50) described in words,[3],low micromolar
Cc1ccc(-c2cn([C@@H]3O[C@H](CO)C[C@H]3O)c3ncnc(N)c23)cc1 [FH8481],EC50,[2]; [11],> 200 µM
same,in vitro anti-T. vaginalis activity (EC50) described in words,[3],low micromolar
COc1ccc(-c2cn([C@@H]3O[C@H](CO)C[C@H]3O)c3ncnc(N)c23)cc1 [FH8494],EC50,[2]; [11],> 200 µM
Nc1ncnc2c1c(-c1ccc(Cl)cc1)cn2[C@@H]1O[C@H](CO)C[C@H]1O [FH8512],ill effects on the animals,[4],without any apparent ill effects
same,EC50,[2]; [11],> 200 µM
Nc1ncnc2c1c(-c1ccc(Cl)c(Cl)c1)cn2[C@@H]1O[C@H](CO)C[C@H]1O [FH8513],EC50,[2]; [11],> 200 µM
CC(C)c1ccc(-c2cn([C@@H]3O[C@H](CO)C[C@H]3O)c3ncnc(N)c23)cc1 [FH9574],EC50,[2]; [11],94 ± 9 µM
Nc1ncnc2c1c(-c1ccc3ccccc3c1)cn2[C@@H]1O[C@H](CO)C[C@H]1O [FH9575],EC50,[2]; [11],44 ± 5 µM
Nc1ncnc2c1c(-c1ccc(C(F)(F)F)cc1)cn2[C@@H]1O[C@H](CO)C[C@H]1O [FH9576],cell morphology / nuclei (DAPI),T. vaginalis [5]; 16 h continuous incubation,cells still looked normal at 16 h
same,EC50,[2]; [11],148 ± 22 µM
Nc1ncnc2c1c(-c1ccc(OC(F)(F)F)cc1)cn2[C@@H]1O[C@H](CO)C[C@H]1O [FH9577],cell morphology / nuclei (DAPI),T. vaginalis [5]; 16 h continuous incubation,looked healthy at 16 h
same,cell morphology / nuclei (DAPI),T. vaginalis [5]; 24 h continuous incubation,clearly displayed multiple nuclei at 24 h
Nc1ncnc2c1c(-c1ccc(Cl)cc1Cl)cn2[C@@H]1O[C@H](CO)C[C@H]1O [FH9581],EC50,[2]; [11],> 200 µM
Nc1ncnc2c1c(-c1ccc([N+](=O)[O-])cc1)cn2[C@@H]1O[C@H](CO)C[C@H]1O [FH9582],EC50,[2]; [11],> 200 µM
Nc1ncnc2c1c(-c1cccc(Cl)c1)cn2[C@@H]1O[C@H](CO)C[C@H]1O [FH10641],EC50,[2]; [11],> 200 µM
Cc1ccc(-c2cn([C@@H]3O[C@H](CO)C[C@H]3O)c3ncnc(N)c23)cc1Cl [FH10644],EC50,[2]; [11],94 ± 9 µM
COc1ccc(-c2cn([C@@H]3O[C@H](CO)C[C@H]3O)c3ncnc(N)c23)cc1Cl [FH10645],EC50,[2]; [11],> 200 µM
CCc1ccc(-c2cn([C@@H]3O[C@H](CO)C[C@H]3O)c3ncnc(N)c23)cc1 [FH10647],EC50,[2]; [11],133 ± 2 µM
Cc1cc(-c2cn([C@@H]3O[C@H](CO)C[C@H]3O)c3ncnc(N)c23)ccc1Cl [FH10648],EC50,[2]; [11],146 ± 13 µM
COc1cc(-c2cn([C@@H]3O[C@H](CO)C[C@H]3O)c3ncnc(N)c23)ccc1Cl [FH10649],EC50,[2]; [11],178 ± 6 µM
Cc1ccc(-c2cn([C@@H]3O[C@H](CO)C[C@H]3O)c3ncnc(N)c23)cc1C [FH10653],EC50,[2]; [11],168 ± 19 µM
Nc1ncnc2c1c(C1CCCCC1)cn2C1OC(CO)CC1O (stereo not drawn) [FH10669],in vitro anti-T. vaginalis activity (EC50) described in words,[3],very weak activity
Nc1ncnc2c1c(-c1ccc(F)cc1)cn2[C@@H]1O[C@H](CO)C[C@H]1O [FH10680],EC50,[2]; [11],> 200 µM
same,in vitro anti-T. vaginalis activity (EC50) described in words,[3],low micromolar
Nc1ncnc2c1c(-c1ccc(F)c(Cl)c1)cn2[C@@H]1O[C@H](CO)C[C@H]1O [FH10681],EC50,[2]; [11],> 200 µM
Nc1ncnc2c1c(-c1ccc(F)c(F)c1)cn2[C@@H]1O[C@H](CO)C[C@H]1O [FH10682],EC50,[2]; [11],> 200 µM
Nc1ncnc2c1c(-c1ccc(Cl)c(F)c1)cn2[C@@H]1O[C@H](CO)C[C@H]1O [FH10683],EC50,[2]; [11],151 ± 1 µM
Nc1ncnc2c1c(-c1ccc(C(F)(F)F)cc1)cn2[C@@H]1O[C@H](CO)[C@@H](O)[C@H]1O [FH11704],EC50,[2]; [11],> 200 µM
Cc1ccc(-c2cn([C@@H]3O[C@H](CO)[C@@H](O)[C@H]3O)c3ncnc(N)c23)cc1C [FH13820],EC50,[2]; [11],> 200 µM
Nc1ncnc2c1c(-c1ccc(F)cc1)cn2[C@@H]1O[C@H](CO)[C@@H](O)[C@H]1O [MS1001],EC50,[2]; [11],> 200 µM
"Nc1ncnc2c1c(-c1ccccc1)cn2[C@@H]1O[C@H](CO)[C@@H](O)[C@H]1O [TH1004, 7-deaza-7-phenyladenosine]",cell morphology / nuclei (DAPI),T. vaginalis [5]; 24 h continuous incubation,the cell membrane appears to be disintegrating and multiple nuclei are present in some cells
same,S.I. (Selectivity Index),[2],>465
same,EC50,[2]; [9],> 200 µM
same,EC50,[3]; [10],440 ± 59 nM
Cc1ccc(-c2cn([C@@H]3O[C@H](CO)[C@@H](O)[C@H]3O)c3ncnc(N)c23)cc1 [TH1011],EC50,[2]; [11],> 200 µM
same,in vitro anti-T. vaginalis activity (EC50) described in words,[3],double-digit nanomolar
Nc1ncnc2c1c(-c1ccc(Cl)cc1)cn2[C@@H]1O[C@H](CO)[C@@H](O)[C@H]1O [TH1012],EC50,T. foetus strain D1,13.9 µM
same,adverse effects during the treatment period,"[6]; oral 5×25 mg/kg or topical 1%, 25 mg/kg",No adverse effects were observed; also recorded: without any apparent ill effects
same,effect on infection (live trophozoites in vaginal washes on day 4),"[6]; topical intravaginal, 1% (50 μg per dose), five doses over three days",almost complete eradication of the infection; also recorded: almost completely eradicated the T. foetus infection; also recorded: strongly inhibited T. foetus infection in mice
same,ill effects on the animals,[4],without any apparent ill effects
same,cell morphology / nuclei (DAPI),T. vaginalis [5]; 24 h continuous incubation,displayed multiple nuclei at 24 h
same,EC50,[2]; [11],> 200 µM
same,in vitro anti-T. vaginalis activity (EC50) described in words,[3],double-digit nanomolar
same,EC50,[7],180 nM
COc1ccc(-c2cn([C@@H]3O[C@H](CO)[C@@H](O)[C@H]3O)c3ncnc(N)c23)cc1 [TH1013],EC50,[2]; [11],> 200 µM
Nc1ncnc2c1ncn2[C@@H]1O[C@H](CO)[C@@H](O)[C@@H]1O [adenine arabinoside],antitrichomonal efficacy,T. vaginalis [1],substantial antitrichomonal efficacy
"Cc1ncc([N+](=O)[O-])n1CCO [metronidazole, reference compound]",effect on T. vaginalis growth,[8],managed a modest amount of growth before arrest and population decline
same,EC50,"[3]; BD pouch bags incubation, n=16",260 ± 20 nM
same,EC50,"[3]; confirmation experiments, n=9, unit inferred",530 ± 100 nM
same,EC50,"[3]; in-pod incubation, n=16",280 ± 20 nM
same,EC50,"[3]; introduction, hit criterion",~300 nM
